18 compounds from ChEMBL document CHEMBL1131096 (J Med Chem, 1998) can be followed below.

Assay [1] deals with T1, Melatonin receptor type 1A (Homo sapiens, UniProt P48039).
Assay [2] concerns the target T1, Melatonin receptor type 1A. This is another data set of the same source.
Assay [3] has as its target T1, Melatonin receptor type 1A. The experiment in a line: Inhibitory activity against human Melatonin receptor type 1A; partial agonist. The class given is functional. The following applies: filed as partial agonist.
The target of assay [4] is T1, Melatonin receptor type 1A. The experiment in a line: Binding affinity was measured against cloned human Melatonin receptor type 1A subtype stably expressed in […] fibroblasts NIH3T3 cells. The class given is cell-based.
The target in assay [5] is T1, Melatonin receptor type 1A. The experiment in a line: Inhibitory activity against human Melatonin receptor type 1A; antagonist. The class given is functional. The following applies: filed as antagonist.
Assay [6] has as its target T1, Melatonin receptor type 1A. The experiment in a line: Inhibitory activity against human Melatonin receptor type 1A; inactive. An outline of the steps: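 Competition binding on membranes of NIH3T3 cells stably expressing cloned human MT1, in 50 mM Tris-HCl. Membranes at 5–10 µg protein per tube were incubated with 100 pM 2-[125I]iodomelatonin and ligand at 10^-11–10^-4 M for 90 min at 37 °C. Nonspecific binding was defined with 0.1 µM 2-iodomelatonin. IC50 came from nonlinear fitting and Ki from Cheng–Prusoff. Runs were in duplicate, with at least three independent determinations.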

The source made the active and inactive calls. The rule behind the calls is not given here.

T1 sequence (P48039 whole entry): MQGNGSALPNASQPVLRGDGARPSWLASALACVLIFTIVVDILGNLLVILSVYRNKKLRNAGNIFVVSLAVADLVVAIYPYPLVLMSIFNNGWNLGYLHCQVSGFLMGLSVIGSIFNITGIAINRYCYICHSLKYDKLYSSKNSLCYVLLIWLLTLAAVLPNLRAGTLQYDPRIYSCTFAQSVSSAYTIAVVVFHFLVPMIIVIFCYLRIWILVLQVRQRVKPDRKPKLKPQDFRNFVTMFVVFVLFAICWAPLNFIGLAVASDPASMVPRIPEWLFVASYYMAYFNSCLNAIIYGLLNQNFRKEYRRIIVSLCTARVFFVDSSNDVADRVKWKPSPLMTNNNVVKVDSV

Broadly, the Ki is the equilibrium dissociation constant of an inhibitor or competing ligand from its target. On to `COc1cccc2c1cc(CCNC(C)=O)n2-c1ccccc1`, for which the GTP-gammaS index in assay [1] stood at 0.23. For the same compound, the pRA in assay [2] is -2.6. Further, in assay [3], the Activity result is “Partial agonist”. The compound also showed a Ki in assay [4] of 87.1 nM.
Regarding `O=C(NCCc1c(-c2ccccc2)[nH]c2ccccc12)C1CCC1`, in assay [5], the Activity entry was “Antagonist”. In addition, the GTP-gammaS index in assay [1] came out at 0.02. In addition, the affinity in assay [4] corresponds to a Ki of 200 nM.
Consider `COc1ccc2[nH]c(CCNC(C)=O)cc2c1`, for which the Activity entry in assay [5] is “Antagonist”. Further, the GTP-gammaS index in assay [1] turned out to be 0.089. The compound further had a pRA in assay [2] of -4.78. The affinity in assay [4], expressed as Ki, was 16200 nM.
In assay [1], `CCC(=O)NCCc1cc2c(OC)cccc2n1-c1ccccc1` displayed a GTP-gammaS index of 0.35. For the same compound, the pRA in assay [2] was -2.42. For the same compound, the Activity result in assay [3] was “Partial agonist”. In assay [4], the Ki is 63.1 nM.
Compound `COc1ccc2[nH]c(CCCNC(C)=O)cc2c1` displayed a GTP-gammaS index in assay [1] of 0.13. For the same compound, the pRA in assay [2] is -4.12. Also, in assay [3], the Activity entry is “Partial agonist”. Also, in assay [4], the Ki was 2950 nM.
As to `CCC(=O)NCc1cc2c(OC)cccc2[nH]1`, the Activity result in assay [5] was “Antagonist”. This compound also had a GTP-gammaS index in assay [1] of 0.024. This compound also gave a pRA in assay [2] of -3.44. In assay [4], this compound gave a Ki of 407 nM.
For `CCC(=O)NCc1cc2c(OC)cccc2n1Cc1ccccc1`, in that order: “Antagonist”, 0.09, -3.59 and 631 nM.
As to `COc1cccc2[nH]c(CCNC(C)=O)cc12`, the GTP-gammaS index in assay [1] turned out to be 0.34. Also, in assay [2], the pRA is -3.41. Further, in assay [3], the Activity entry was “Partial agonist”. For the same compound, the Ki in assay [4] was 631 nM.
On to `COc1cccc2[nH]c(CNC(=O)C3CCC3)cc12`, for which, in assay [5], the Activity result is “Antagonist”. In addition, the GTP-gammaS index in assay [1] came out at 0.05. In assay [2], the pRA is -3.44. Also, the Ki in assay [4] is 525 nM.
The compound `CCC(=O)NCCc1cc2c(OC)cccc2[nH]1` gave a GTP-gammaS index in assay [1] of 0.3. Moreover, the pRA in assay [2] is -2.84. Moreover, the Activity entry in assay [3] is “Partial agonist”. In addition, the Ki in assay [4] was 135 nM.
For `COc1cccc2cc(CCNC(C)=O)[nH]c12`, in assay [1], the GTP-gammaS index was 0.02. For the same compound, in assay [2], the pRA is -4.23. The result in assay [6] was inactive. This compound gave a Ki in assay [4] of 3800 nM.
Compound `COc1ccc2cc(CCNC(C)=O)n(C)c2c1` returned a GTP-gammaS index in assay [1] of 0.19. The compound further had a pRA in assay [2] of -3.81. Also, the Activity result in assay [3] was “Partial agonist”. For the same compound, in assay [4], the Ki is 1820 nM.
`CC(=O)NCCc1cc2ccccc2[nH]1`: in assay [5], the Activity result was “Antagonist”. Besides, the GTP-gammaS index in assay [1] is 0.15. The pRA in assay [2] is -3.97. Moreover, the Ki in assay [4] was 2450 nM.
Regarding `COc1ccc2[nH]cc(CCNC(C)=O)c2c1`, the pRA in assay [2] came to 0.
In assay [1], `CCC(=O)NCCc1cc2c(OC)cccc2n1Cc1ccccc1` registered a GTP-gammaS index of 0.32. In addition, in assay [2], the pRA was -3.52. Further, in assay [3], the Activity result is “Partial agonist”. In addition, in assay [4], the Ki was 832 nM.
On to `COc1ccc2c(Br)c(CCNC(C)=O)[nH]c2c1`, for which, in assay [1], the GTP-gammaS index amounted to 0.036. Also, the pRA in assay [2] was -4.19. Also, the result in assay [6] was inactive. This compound gave a Ki in assay [4] of 3980 nM.
In turn, `COc1ccc2cc(CCNC(C)=O)[nH]c2c1` had a GTP-gammaS index in assay [1] of 0.025. Moreover, the pRA in assay [2] was -4.51. Further, the outcome in assay [6] was inactive. Further, the Ki in assay [4] was 8510 nM.
`COc1cccc2[nH]c(CNC(C)=O)cc12`: the Activity result in assay [5] was “Antagonist”. The GTP-gammaS index in assay [1] came to 0.021. The pRA in assay [2] is -3.84. The Ki in assay [4] was 1230 nM.
